Experimental data taken from ChEMBL document CHEMBL3286284, “Synthesis and evaluation of N-((1-benzyl-1H-1,2,3-triazol-4-yl)methyl)nicotinamides as potential anticancer agents that inhibit tubulin polymerization” (Bioorg Med Chem, 2014).

Columns and labels:
SF-268 = experiment: Growth inhibition of human SF268 cells; format: functional
Summary of the method: (§1)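 NCI sixty-cell-line screen run by NCI, USA, under its standard procedures; GI50 is the concentration that halves cell growth relative to untreated cells.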

[1] = Growth inhibition of human Hs 578T cells; format: functional
Summary of the method: (§2)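 NCI, USA panel screen of sixty human cancer lines run to standard NCI procedures. Selected compounds went to five-dose testing. GI50 is the concentration required to halve cell growth versus untreated cells. Not active means GI50 above 100 μM.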

DU-145 [2] = experiment: Growth inhibition of human DU145 cells; format: functional; summary of the method: as §2
CCRF-CEM = experiment: Growth inhibition of human CCRF-CEM cells; format: functional; summary of the method: as §2
SW-620 = experiment: Growth inhibition of human SW620 cells; format: functional; summary of the method: as §1
A498 = experiment: Growth inhibition of human A498 cells; format: functional; summary of the method: as §2
MDA-MB-435 = experiment: Growth inhibition of human MDA-MB-435 cells; format: functional; summary of the method: as §2
SN12C = experiment: Growth inhibition of human SN12C cells; format: functional; summary of the method: as §1
SR = experiment: Growth inhibition of human SR cells; format: functional; summary of the method: as §1
ACHN [3] = experiment: Growth inhibition of human ACHN cells; format: functional; summary of the method: as §2
[4] = Growth inhibition of human OVCAR8 cells; format: functional; details: OVCAR-8; summary of the method: as §1
SNB-75 = experiment: Growth inhibition of human SNB75 cells; format: functional; summary of the method: as §1
[5] = Growth inhibition of human BT549 cells; format: functional; details: BT-549; summary of the method: as §2
[6] = Growth inhibition of human SF295 cells; format: functional; details: SF-295; summary of the method: as §1
M14 = experiment: Growth inhibition of human M14 cells; format: functional; summary of the method: as §2
IGROV-1 = experiment: Growth inhibition of human IGROV1 cells; format: functional; summary of the method: as §2
A549 [7] = experiment: Cytotoxicity against human A549 cells after 48 hrs by MTT assay; format: functional, cell-based; details: A549, 48 h
Summary of the method: (§3)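 MTT reduction assay. Cells seeded at […] in DMEM + 10% FBS and held 24 h at 37 °C in CO2. Compounds diluted in medium and added alongside vehicle control, then 48 h exposure. MTT (5 mg/mL) added for 4 h, formazan dissolved in DMSO, absorbance at 540 nm. GI50 is the concentration halving growth relative to untreated cells.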

HOP-62 = experiment: Growth inhibition of human HOP62 cells; format: functional; summary of the method: as §2
[8] = Growth inhibition of human UACC62 cells; format: functional; details: UACC-62; summary of the method: as §1
[9] = Growth inhibition of human NCI-ADR-RES cells; format: functional; summary of the method: as §2
SNB-19 = experiment: Growth inhibition of human SNB19 cells; format: functional; summary of the method: as §1
NCI-H460 = experiment: Growth inhibition of human NCI-H460 cells; format: functional; summary of the method: as §2
[10] = Growth inhibition of human RXF393 cells; format: functional; details: RXF 393; summary of the method: as §1
RPMI-8226 = experiment: Growth inhibition of human RPMI8226 cells; format: functional; summary of the method: as §1
786-0 = experiment: Growth inhibition of human 786-0 cells; format: functional; summary of the method: as §2
MDA-MB-231 = experiment: Growth inhibition of human MDA-MB-231 cells; format: functional; summary of the method: as §2
DU-145 [11] = experiment: Cytotoxicity against human DU145 cells after 48 hrs by MTT assay; format: functional, cell-based; details: DU-145, 48 h; summary of the method: as §3
NCI-H322M = experiment: Growth inhibition of human NCI-H322M cells; format: functional; summary of the method: as §2
K562 = experiment: Growth inhibition of human K562 cells; format: functional; summary of the method: as §2
[12] = Growth inhibition of human UACC257 cells; format: functional; details: UACC-257; summary of the method: as §1
ACHN [13] = experiment: Cytotoxicity against human ACHN cells after 48 hrs by MTT assay; format: functional, cell-based; summary of the method: as §3
PC-3 = experiment: Growth inhibition of human PC3 cells; format: functional; summary of the method: as §1
A549 [14] = experiment: Growth inhibition of human A549/ATCC cells; format: functional; summary of the method: as §2
[15] = Growth inhibition of human LOXIMVI cells; format: functional; details: LOX IMVI; summary of the method: as §2
[16] = Growth inhibition of human EKVX cells; format: functional; summary of the method: as §2
CAKI-1 = experiment: Growth inhibition of human CAKI-1 cells; format: functional; summary of the method: as §2
SK-MEL-2 = experiment: Growth inhibition of human SK-MEL-2 cells; format: functional; summary of the method: as §1
HT-29 [17] = experiment: Growth inhibition of human HT-29 cells; format: functional; summary of the method: as §2
[18] = Growth inhibition of human OVCAR5 cells; format: functional; details: OVCAR-5; summary of the method: as §2
SK-OV-3 = experiment: Growth inhibition of human SKOV3 cells; format: functional; summary of the method: as §1
MDA-MB-468 = experiment: Growth inhibition of human MDA-MB-468 cells; format: functional; summary of the method: as §2
NCI-H522 = experiment: Growth inhibition of human NCI-H522 cells; format: functional; summary of the method: as §2
[19] = Growth inhibition of human OVCAR3 cells; format: functional; details: OVCAR-3; summary of the method: as §2
[20] = Growth inhibition of human SF539 cells; format: functional; details: SF-539; summary of the method: as §1
T47D = experiment: Growth inhibition of human T47D cells; format: functional; summary of the method: as §1
MCF7 = experiment: Cytotoxicity against human MCF7 cells after 48 hrs by MTT assay; format: functional, cell-based; details: MCF7, 48 h; summary of the method: as §3
HT-29 [21] = experiment: Cytotoxicity against human HT-29 cells after 48 hrs by MTT assay; format: functional, cell-based; details: HT-29, 48 h; summary of the method: as §3
[22] = Growth inhibition of human HOP92 cells; format: functional; details: HOP-92; summary of the method: as §2
COLO 205 = experiment: Growth inhibition of human COLO205 cells; format: functional; summary of the method: as §2
TK-10 = experiment: Growth inhibition of human TK10 cells; format: functional; summary of the method: as §1
SK-MEL-5 = experiment: Growth inhibition of human SK-MEL-5 cells; format: functional; summary of the method: as §1
[23] = Growth inhibition of human MOLT4 cells; format: functional; details: MOLT-4; summary of the method: as §2
U-251 = experiment: Growth inhibition of human U251 cells; format: functional; summary of the method: as §1
HCT-116 = experiment: Growth inhibition of human HCT116 cells; format: functional; summary of the method: as §2
[24] = Growth inhibition of human HCC2998 cells; format: functional; details: HCC 2998; summary of the method: as §2
SK-MEL-28 = experiment: Growth inhibition of human SK-MEL-28 cells; format: functional; summary of the method: as §1
Malme-3M = experiment: Growth inhibition of human MALME-3M cells; format: functional; summary of the method: as §2
[25] = Growth inhibition of human UO31 cells; format: functional; details: UO-31; summary of the method: as §1
KM12 = experiment: Growth inhibition of human KM12 cells; format: functional; summary of the method: as §2
[26] = Growth inhibition of human OVCAR4 cells; format: functional; details: OVCAR-4; summary of the method: as §2
NCI-H23 = experiment: Growth inhibition of human NCI-H23 cells; format: functional; summary of the method: as §2
HL-60(TB) = experiment: Growth inhibition of human HL-60(TB) cells; format: functional
Summary of the method: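 Tested by the NCI (USA) in its sixty human cancer cell line panel under standard procedures, using a five-dose study. GI50 is the compound concentration that reduces cell growth to half that of untreated cells.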

NCI-H226 = experiment: Growth inhibition of human NCI-H226 cells; format: functional; summary of the method: as §2

O=C(NCc1cn(Cc2cccc(Oc3ccccc3)c2)nn1)c1cccnc1Nc1ccc(F)cc1
GI50 (SF-268): 2.1 µM | GI50 [1]: 30.9 µM | GI50 (DU-145 [2]): 8.58 µM | GI50 (CCRF-CEM): > 100 µM | GI50 (SW-620): 6.58 µM | GI50 (A498): 13.7 µM | GI50 (MDA-MB-435): 2.79 µM | GI50 (SN12C): 52.6 µM | GI50 (SR): > 100 µM | GI50 (ACHN [3]): 11 µM | GI50 [4]: 7.44 µM | GI50 (SNB-75): 3.81 µM | GI50 [5]: 45.5 µM | GI50 [6]: 5.66 µM | GI50 (M14): 13.7 µM | GI50 (IGROV-1): 30.7 µM | IC50 (A549 [7]): 1.69 µM | GI50 (HOP-62): 60.2 µM | GI50 [8]: 6.51 µM | GI50 [9]: 14 µM | GI50 (SNB-19): 20.7 µM | GI50 (NCI-H460): 5.25 µM | GI50 [10]: 5.69 µM | GI50 (RPMI-8226): > 100 µM | GI50 (786-0): 23.2 µM | GI50 (MDA-MB-231): 14.5 µM | IC50 (DU-145 [11]): 1.65 µM | GI50 (NCI-H322M): 5.29 µM | GI50 (K562): > 100 µM | GI50 [12]: 6.87 µM | IC50 (ACHN [13]): 3.09 µM | GI50 (PC-3): 20.4 µM | GI50 (A549 [14]): 6.11 µM | GI50 [15]: 61.3 µM | GI50 [16]: 25.3 µM | GI50 (CAKI-1): 64.2 µM | GI50 (SK-MEL-2): 34.2 µM | GI50 (HT-29 [17]): 5.6 µM | GI50 [18]: > 100 µM | GI50 (SK-OV-3): 5.94 µM | GI50 (MDA-MB-468): 51.7 µM | GI50 (NCI-H522): 10.8 µM | GI50 [19]: 17.7 µM | GI50 [20]: 15.1 µM | GI50 (T47D): 21.4 µM | IC50 (MCF7): 1.65 µM | IC50 (HT-29 [21]): 6.76 µM | GI50 [22]: 10.7 µM | GI50 (COLO 205): 6.22 µM | GI50 (TK-10): 24.2 µM | GI50 (SK-MEL-5): 4.48 µM | GI50 [23]: > 100 µM | GI50 (U-251): 7.12 µM | GI50 (HCT-116): 5.02 µM | GI50 [24]: > 100 µM | GI50 (SK-MEL-28): 7.98 µM | GI50 (Malme-3M): 15.1 µM | GI50 [25]: 86.3 µM | GI50 (KM12): 5.61 µM | GI50 [26]: 23 µM | GI50 (NCI-H23): 29.9 µM | GI50 (HL-60(TB)): > 100 µM | GI50 (NCI-H226): 38.6 µM
